Converted amounts (≈) assume the structure as drawn.
Assays:
[1] = test system: Staphylococcus aureus; assay: Antimicrobial activity against methicillin-resistant Staphylococcus aureus RCMB 2658 clinical isolate after 20 hrs by broth microdilution method; format: functional; conditions: RCMB 2658, 20 h
How it was run: (§1)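 CLSI broth microdilution in cation-adjusted Mueller Hinton broth. Compounds were serially diluted in triplicate and plates held at 37 °C for 20 h. MIC was taken by eye as the lowest concentration with no visible growth, and the average of the triplicate determinations is reported.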

[2] = test system: Staphylococcus aureus; assay: Bactericidal activity against methicillin-resistant Staphylococcus aureus USA300 assessed as time required to reduce bacterial inoculum to zero colony forming units at 3 times MIC by time kill assay; format: functional
How it was run: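 Samples taken at 2, 4, 6, 8, 10, 12 and 24 h were serially diluted in PBS and plated on trypticase soy agar. Viable CFU/mL were counted after at least 16 h at 37 °C.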

[3] = test system: HaCaT; assay: Cytotoxicity against human HaCaT cells assessed as cell viability up to 16 ug/ml after 2 hrs by MTS assay; format: cell-based
How it was run: (§2)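 HaCaT keratinocytes were grown in DMEM with 10% FBS at 37 °C, 5% CO₂. They were exposed in triplicate to 8–256 μg/mL for 2 h, then MTS was added. Background-corrected absorbance was expressed as % viability relative to a DMSO vehicle control.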

[4] = Aqueous solubility of the compound in PBS after 2 hrs by turbidity assay; format: physicochemical
How it was run: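 Serial dilutions were made […] and diluted 100-fold into PBS. After 2 h, turbidity was read at 540 nm with pre-addition background subtracted. Turbidity was taken as absorbance > blank mean + 3 SD. Solubility limit is the highest concentration with no turbidity.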

[5] = test system: Staphylococcus aureus; assay: Potency index, ratio of vancomycin MIC to compound MIC for methicillin-resistant Staphylococcus aureus RCMB 2658 clinical isolate; format: functional
[6] = test system: Staphylococcus aureus; assay: Antimicrobial activity against methicillin-sensitive Staphylococcus aureus NRS72 clinical isolate after 20 hrs by broth microdilution method; format: functional; conditions: NRS72, 20 h; how it was run: as §1
[7] = test system: Staphylococcus aureus; assay: Antimicrobial activity against methicillin-resistant Staphylococcus aureus NRS119 clinical isolate after 20 hrs by broth microdilution method; format: functional; conditions: NRS119, 20 h; how it was run: as §1
[8] = test system: Staphylococcus aureus; assay: Antimicrobial activity against methicillin-resistant Staphylococcus aureus USA400 NRS123 clinical isolate after 20 hrs by broth microdilution method; format: functional; conditions: USA400 NRS123, 20 h; how it was run: as §1
[9] = test system: Staphylococcus aureus; assay: Antimicrobial activity against methicillin-resistant Staphylococcus aureus USA100 NRS382 clinical isolate after 20 hrs by broth microdilution method; format: functional; conditions: USA100 NRS382, 20 h; how it was run: as §1
[10] = test system: Staphylococcus aureus; assay: Antimicrobial activity against methicillin-resistant Staphylococcus aureus USA200 NRS383 clinical isolate after 20 hrs by broth microdilution method; format: functional; conditions: USA200 NRS383, 20 h; how it was run: as §1
[11] = test system: Staphylococcus aureus; assay: Antimicrobial activity against methicillin-resistant Staphylococcus aureus USA300 NRS384 clinical isolate after 20 hrs by broth microdilution method; format: functional; conditions: USA300 NRS384, 20 h; how it was run: as §1
[12] = test system: Staphylococcus aureus; assay: Antimicrobial activity against vancomycin-resistant Staphylococcus aureus 10 clinical isolate after 20 hrs by broth microdilution method; format: functional; conditions: isolate 10, 20 h; how it was run: as §1
[13] = test system: Enterococcus faecium; assay: Antimicrobial activity against vancomycin-resistant Enterococcus faecium ATCC 700221 after 20 hrs by broth microdilution method; format: functional; conditions: ATCC 700221, 20 h; how it was run: as §1
[14] = test system: Staphylococcus aureus; assay: Bactericidal activity against methicillin-sensitive Staphylococcus aureus NRS72 clinical isolate after 20 hrs by broth microdilution method; format: functional; conditions: NRS72, 20 h
[15] = test system: Staphylococcus aureus; assay: Bactericidal activity against methicillin-resistant Staphylococcus aureus NRS119 clinical isolate after 20 hrs by broth microdilution method; format: functional; conditions: NRS119, 20 h
[16] = test system: Staphylococcus aureus; assay: Bactericidal activity against methicillin-resistant Staphylococcus aureus USA400 NRS123 clinical isolate after 20 hrs by broth microdilution method; format: functional; conditions: USA400 NRS123, 20 h
[17] = test system: Staphylococcus aureus; assay: Bactericidal activity against methicillin-resistant Staphylococcus aureus USA100 NRS382 clinical isolate after 20 hrs by broth microdilution method; format: functional; conditions: USA100 NRS382, 20 h
[18] = test system: Staphylococcus aureus; assay: Bactericidal activity against methicillin-resistant Staphylococcus aureus USA200 NRS383 clinical isolate after 20 hrs by broth microdilution method; format: functional; conditions: USA200 NRS383, 20 h
[19] = test system: Staphylococcus aureus; assay: Bactericidal activity against methicillin-resistant Staphylococcus aureus USA300 NRS384 clinical isolate after 20 hrs by broth microdilution method; format: functional; conditions: USA300 NRS384, 20 h
[20] = test system: Staphylococcus aureus; assay: Bactericidal activity against vancomycin-resistant Staphylococcus aureus 10 clinical isolate after 20 hrs by broth microdilution method; format: functional; conditions: isolate 10, 20 h
[21] = test system: Enterococcus faecium; assay: Bactericidal activity against vancomycin-resistant Enterococcus faecium ATCC 700221 after 20 hrs by broth microdilution method; format: functional; conditions: ATCC 700221, 20 h
[22] = Ratio of non toxic dose for cytotoxicity against human HaCaT cells to MIC for methicillin-resistant Staphylococcus aureus RCMB 2658 clinical isolate; format: toxicity, cell-based
How it was run: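 HaCaT keratinocytes in DMEM with 10% FBS at 37 °C, 5% CO2, exposed for 2 h to 8–256 μg/mL, then MTS read-out. Viability is given as a percentage of the DMSO control, in triplicate. The highest non-toxic concentration is divided by the MRSA MIC.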

[23] = test system: HaCaT; assay: Cytotoxicity against human HaCaT cells assessed as cell viability up to 64 ug/ml after 2 hrs by MTS assay; format: cell-based; how it was run: as §2
[24] = Apparent permeability across apical to basolateral side in human Caco2 cells at pH 6.5 after 2 hrs by LC/MS/MS analysis; format: ADME, cell-based; conditions: Caco-2, pH 6.5
How it was run: (§3)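 Caco-2 cells were grown and differentiated for 3 weeks, fed every 2 days. Compound was added to the apical or basolateral side and measured on the opposite side after 2 h by LC/MS/MS. Apical buffer was pH 6.5 transport buffer (glucose, 10 mM HEPES, HBSS) with 100 μM Lucifer yellow; basolateral buffer was pH 7.4. Lucifer yellow fluorescence checked monolayer integrity. Papp = (dQ/dt)/C₀A; efflux ratio = Papp(B→A)/Papp(A→B).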

[25] = Efflux ratio of apparent permeability from basolateral to apical side over apical to basolateral side in human Caco2 cells after 2 hrs by LC/MS/MS analysis; format: ADME, cell-based; conditions: Caco-2; how it was run: as §3
[26] = Cmax in Sprague-Dawley rat plasma at 50 mg/kg administered via oral gavage measured 24 hrs post dose by LC/MS/MS analysis; format: ADME, organism-based; design: dose 50 mg/kg, route oral
How it was run: (§4)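 Male naive Sprague-Dawley rats (n = 3) received a single 50 mg/kg oral gavage dose in 5% ethanol, 45% PEG 400, 50% water. Blood was collected into EDTA-K2 tubes over 24 h post dose. Plasma was protein-precipitated with acetonitrile and parent was quantified by LC/MS/MS to derive PK parameters.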

[27] = Tmax in Sprague-Dawley rat plasma at 50 mg/kg administered via oral gavage measured 24 hrs post dose by LC/MS/MS analysis; format: ADME, organism-based; how it was run: as §4
[28] = AUClast in Sprague-Dawley rat plasma at 50 mg/kg administered via oral gavage measured 24 hrs post dose by LC/MS/MS analysis; format: ADME, organism-based; design: dose 50 mg/kg, time 0 - last, route oral; how it was run: as §4
[29] = test system: Rattus norvegicus; assay: Half life in Sprague-Dawley rat plasma at 50 mg/kg administered via oral gavage measured 24 hrs post dose by LC/MS/MS analysis; format: ADME, organism-based; conditions: in vivo; how it was run: as §4
[30] = Mean residence time in Sprague-Dawley rat plasma at 50 mg/kg administered via oral gavage measured 24 hrs post dose by LC/MS/MS analysis; format: ADME, organism-based; how it was run: as §4
[31] = test system: Rattus norvegicus; assay: Elimination rate constant in Sprague-Dawley rat plasma at 50 mg/kg administered via oral gavage by LC/MS/MS analysis; format: ADME, organism-based; conditions: in vivo; how it was run: as §4
[32] = Total AUC in Sprague-Dawley rat plasma at 50 mg/kg administered via oral gavage measured 24 hrs post dose by LC/MS/MS analysis; format: ADME, organism-based; design: dose 50 mg/kg, route oral, time AUCmax; how it was run: as §4
[33] = Apparent permeability across basolateral to apical side in human Caco2 cells at pH 7.4 after 2 hrs by LC/MS/MS analysis; conditions: Caco-2, pH 7.4

CCCCc1ccc(-c2nc(C)c(/C(C)=N/NC(=N)N)s2)cc1
MIC [1]: 4.8 mg/L (≈ 14.6 µM)
Time [2]: 6 h
Activity [3]: Non-toxic

Cc1nc(-c2ccc(C3=CCCCC3)cc2)sc1-c1ccnc(N)n1
MIC [1]: 0.78 mg/L (≈ 2.24 µM)
solubility kinetic at 2 h [4]: 37 µM (≈ 12.9 µg/mL)
Ratio [5]: 1

CCCCc1ccc(-c2nc(C)c(-c3ccnc(N=C(N(C)C)N(C)C)n3)s2)cc1
MIC [1]: > 25 mg/L

Cc1nc(-c2ccc(C3=CCCCCC3)cc2)sc1-c1ccnc(N)n1
MIC [1]: 3.12 mg/L (≈ 8.61 µM)

CCCCc1ccc(-c2nc(C)c(-c3ccnc(NN)n3)s2)cc1
MIC [1]: 0.4 mg/L (≈ 1.18 µM)
MIC [6]: 2 mg/L (≈ 5.89 µM)
MIC [7]: 2 mg/L (≈ 5.89 µM)
MIC [8]: 2 mg/L (≈ 5.89 µM)
MIC [9]: 2 mg/L (≈ 5.89 µM)
MIC [10]: 2 mg/L (≈ 5.89 µM)
MIC [11]: 2 mg/L (≈ 5.89 µM)
MIC [12]: 1 mg/L (≈ 2.95 µM)
MIC [13]: 2 mg/L (≈ 5.89 µM)
MBC [14]: 8 mg/L (≈ 23.6 µM)
MBC [15]: 2 mg/L (≈ 5.89 µM)
MBC [16]: 2 mg/L (≈ 5.89 µM)
MBC [17]: 4 mg/L (≈ 11.8 µM)
MBC [18]: 2 mg/L (≈ 5.89 µM)
MBC [19]: 2 mg/L (≈ 5.89 µM)
MBC [20]: 2 mg/L (≈ 5.89 µM)
MBC [21]: 8 mg/L (≈ 23.6 µM)
solubility kinetic at 2 h [4]: 55 µM (≈ 18.7 µg/mL)
Time [2]: 2 h
selectivity ratio [22]: 160
Activity [23]: Non-toxic
Papp A→B at 2 h [24]: 16 nm/s
efflux ratio at 2 h [25]: 1.8
Cmax [26]: 9.33 µg/mL
Tmax [27]: 4.67 h
AUC(0-t) at 24 h [28]: 83.2 µg·h/mL
t1/2 [29]: 8.24 h
MRT [30]: 7.74 h
Kel [31]: 0.19 h⁻¹
AUC at 24 h [32]: 100 µg·h/mL
Papp B→A at 2 h [33]: 28 nm/s

CCCCc1ccc(-c2nc(C)c(-c3ccnc(N4CCCC4)n3)s2)cc1
MIC [1]: > 25 mg/L

CCCCc1ccc(-c2nc(C)c(-c3ccn4ncnc4n3)s2)cc1
MIC [1]: > 25 mg/L

CCCCc1ccc(-c2nc(C)c(-c3ccnc(NC#N)n3)s2)cc1
MIC [1]: 18.7 mg/L (≈ 53.5 µM)

Cc1nc(-c2ccc(-c3ccsc3)cc2)sc1-c1ccnc(N)n1
MIC [1]: 6.25 mg/L (≈ 17.8 µM)
solubility kinetic at 2 h [4]: 8.5 µM (≈ 2.98 µg/mL)

CCCCc1ccc(-c2nc(C)c(-c3ccnc(NC)n3)s2)cc1
MIC [1]: > 25 mg/L

CCCCc1ccc(-c2nc(C)c(-c3ccnc(NC(=N)N)n3)s2)cc1
MIC [1]: 1.56 mg/L (≈ 4.26 µM)

Cc1nc(-c2ccc(/C=C/C3CCCCC3)cc2)sc1-c1ccnc(N)n1
MIC [1]: 3.12 mg/L (≈ 8.29 µM)

CCCCc1ccc(-c2nc(C)c(-c3ccnc(-c4cccnc4)n3)s2)cc1
MIC [1]: 17.2 mg/L (≈ 44.5 µM)

Cc1nc(-c2ccc(C=C3CCCCC3)cc2)sc1-c1ccnc(N)n1
MIC [1]: 1.56 mg/L (≈ 4.3 µM)

— ChEMBL document CHEMBL3826892, “Second-Generation Phenylthiazole Antibiotics with Enhanced Pharmacokinetic Properties” (J Med Chem, 2016)
